This note sets out measurements from ChEMBL document CHEMBL3808349, “Antineoplastic Agents. 585. Isolation of Bridelia ferruginea Anticancer Podophyllotoxins and Synthesis of 4-Aza-podophyllotoxin Structural Modifications” (2016).

The structures appear in SMILES notation. Converted amounts (≈) assume the structure as drawn.

Holding throughout (assay type): functional
For one experiment, the system named is NCI-H460. The experiment is described as follows: Growth inhibition of human NCI-H460 cells measured after 48 hrs by sulforhodamine B assay. Particulars: NCI-H460, 48 h. The method, boiled down: (§1)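 Cells were seeded in RPMI1640 with 5% fetal bovine serum and incubated 24 h before serial dilutions of sample were added. After 48 h exposure, cells were fixed with trichloroacetic acid and stained with sulforhodamine B, and optical density was read by plate reader.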
For orientation: The SRB assay estimates cell density from bound dye.

In the next experiment the test system is MCF7. Put plainly: Growth inhibition of human MCF7 cells measured after 48 hrs by sulforhodamine B assay. Particulars: MCF7, 48 h. The method, boiled down:
as §1

Experiment [1] is described as follows: Growth inhibition of human KM20L2 cells measured after 48 hrs by sulforhodamine B assay. The conditions noted are these: KM-20L2, 48 h. The method, boiled down:
as §1

Experiment [2] in a line: Growth inhibition of human BxPC3 cells measured after 48 hrs by sulforhodamine B assay. The conditions noted are these: BXPC-3, 48 h. The method, boiled down:
as §1

The next experiment deals with P388. The experiment is described as follows: Growth inhibition of mouse P388 cells measured after 48 hrs by sulforhodamine B assay. The conditions noted are these: P388, 48 h, read-out: ED50 (the source's name).
A short description of experiment [3]: Growth inhibition of human DU145 cells measured after 48 hrs by sulforhodamine B assay. Particulars: DU-145, 48 h. The method, boiled down: as §1
The nature of experiment [4]: Growth inhibition of human SF268 cells measured after 48 hrs by sulforhodamine B assay. The conditions noted are these: SF-268, 48 h. The method, boiled down: as §1

As usually defined, the GI50 is the concentration giving 50% growth inhibition. Higher therefore signals lower sensitivity of the cells. `COc1cc([C@@H]2c3cc4c(cc3C[C@H]3COC(=O)[C@@H]32)OCO4)cc(OC)c1OC` [DESOXYPODOPHYLLOTOXIN]: the concentration for 50% growth inhibition (GI50) was determined as 1.8 ng/mL (≈ 4.52 nM) in the experiment with NCI-H460; 2.7 ng/mL (≈ 6.78 nM) in the experiment on MCF7; 1.4 ng/mL (≈ 3.51 nM) in experiment [1]; 0.44 ng/mL (≈ 1.1 nM) in experiment [2]; 1.7 ng/mL (≈ 4.27 nM) in experiment [3]; 0.56 ng/mL (≈ 1.41 nM) in experiment [4]. Besides, the EC50 in the experiment on P388 came out at 0.029 µg/mL (≈ 72.8 nM).
